The list is not random: actives were taken first. Their share in the collection is about 2.6%.
RAD52 inh: RAD52 (human) annealing inhibition; P43351; recombinant RAD52 DNA annealing, FRET fluorescence; inhibition, % at 18.7 µM; 360,000 tested, 0.46% active; AID 651710;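 active = every replicate showing at least 50% inhibition; inconclusive = mean inhibition at least 50% but not in every replicate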
AF4-AF9 inh: inhibitors of human MLL-AF4/AF9 interaction; P42568; AlphaScreen, biotin-AF4 peptide binding to FLAG-AF9; inhibition, % at 10 µM; 350,000 tested, 0.47% active;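 active = every replicate reaching a set inhibition limit, whatever the replicate mean, cut at about 25% in these data; inconclusive = mean inhibition reaches that limit but some replicates miss it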;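 note: 0% = plate neutral control median and 100% = total signal loss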
INS-1E GSIS act: primary screen for activators of insulin secretion dependent on glucose, INS-1E cells, GLuc reporter luminescence. activation, % at 16.6 µM. 370,000 tested, 0.61% active. AID 743287. INS-1E GLuc reporter insulin secretion, 2-3 h;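 active = lowest replicate activation of at least 40%, so every replicate reaches that level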;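 note: 0% = median of neutral control wells and 100% = median of IBMX positive control wells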
RAD54 branch: blocks human RAD54 Holliday junction branch migration; AID 602329; 360,000 tested, 0.14% active; FAM/BHQ fluorescence; inhibition, % at 10.4 µM; Q92698;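 active = mean normalized replicate activity at least 40 and at least half of replicates scoring 40 or more; inconclusive = only one of the two criteria met; inactive = mean below 40 and under half of replicates reaching 40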;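 note: 0% = median of neutral control wells and 100% = median of positive control wells; inhibitors cause a drop in the FAM fluorescence signal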
E-sel inducer: induces E-selectin expression in human endothelial cells; HUVEC E-selectin immunofluorescence imaging; normalized: neutral wells 0, TNF-alpha wells 100; 260,000 tested, 0.37% active; P16581; activation, % at 7.58 µM;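 active = mean E-selectin-positive cell signal at least 10% of the positive control, reached in at least 60% of replicates, without over 20% cell loss; inconclusive = no rule given, readout overlaps actives, possibly toxicity-flagged; inactive = the rest, including those meeting only one limit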
Target sequence (P16581 whole entry, looked up): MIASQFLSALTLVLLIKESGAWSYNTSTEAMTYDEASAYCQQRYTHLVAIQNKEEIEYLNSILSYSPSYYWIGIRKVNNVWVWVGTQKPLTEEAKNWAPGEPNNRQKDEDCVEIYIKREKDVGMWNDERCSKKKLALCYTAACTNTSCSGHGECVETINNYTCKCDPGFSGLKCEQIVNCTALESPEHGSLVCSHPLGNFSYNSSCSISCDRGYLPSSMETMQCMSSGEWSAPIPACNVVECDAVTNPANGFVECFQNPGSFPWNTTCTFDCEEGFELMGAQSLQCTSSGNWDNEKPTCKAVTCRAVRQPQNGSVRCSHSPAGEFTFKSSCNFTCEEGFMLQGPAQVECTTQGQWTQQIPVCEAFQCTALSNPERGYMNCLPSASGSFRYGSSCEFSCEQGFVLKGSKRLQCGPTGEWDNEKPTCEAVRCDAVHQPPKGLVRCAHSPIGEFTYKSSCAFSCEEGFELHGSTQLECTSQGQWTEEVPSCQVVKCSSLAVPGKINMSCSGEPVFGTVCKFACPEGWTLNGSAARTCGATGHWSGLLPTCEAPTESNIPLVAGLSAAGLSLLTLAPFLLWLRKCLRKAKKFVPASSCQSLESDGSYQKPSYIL
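System: HUVEC / Compound: single concentration / Signal: immunofluorescence imaging / Read-out: percent E-selectin-positive cells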
Ecoli rRNA inh: selective bacterial rRNA inhibition in E. coli | E. coli WT GFP vs humanized-ribosome RFP mutants, fluorescence, 24 h; active compounds read low; DMSO median 0, no signal -100 | GFP signal change (wild-type ribosome), % (concentration not given with the values) | 350,000 tested, 1.6% active;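 active = significant combined selectivity score with lowered wild-type GFP, culture density cut under 30%, mutant RFP and density less affected; inactive = any of these conditions unmet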
AID977621: wild-type E. coli growth inhibition versus H69 humanized strain – H69 mutant RFP, wild-type GFP, cherry-pick, dose response; shares compounds with Ecoli rRNA inh; fluorescence, 24 h; activity change, negative = inhibition at 50 µM; 1,900 tested, under 10 active; AID 977621;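 active = Wild-type ribosome reporter drop at least double the humanized mutant ribosome reporter drop, growth loss under a set limit; inconclusive = no clear call, values can overlap the other calls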;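 note: wild-type GFP and H69 mutant RFP strains grown together 50/50 in each well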
AID977628: growth of wild-type and h24-humanized E. coli strains – h24 mutant RFP vs wild-type GFP, cherry-pick, dose response. shares compounds with Ecoli rRNA inh. E. coli WT GFP strain growth, fluorescence, 24 h. activity change, negative = inhibition at 50 µM. 1,900 tested, under 10 active. AID 977628;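 active = compound lowering the normal-ribosome reporter at least twice as much as the humanized-ribosome reporter, growth loss under a set limit; inconclusive = no clear call, values can overlap the other calls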;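 note: wild-type GFP and h24 humanized RFP strains co-cultured 1 to 1 per well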
Starred values were filed as active, the others as inactive; ? = inconclusive; nt = not tested or not shown; ! = not active in a repeat.

SMILES	RAD52 inh	AF4-AF9 inh	INS-1E GSIS act	RAD54 branch	E-sel inducer	Ecoli rRNA inh	AID977621	AID977628
COc1cc(CNCCSc2nnnn2C)cc(OC)c1OC	nt	nt	-2.2	0.9	nt	nt	nt	nt
COc1ccccc1CNC(=O)c1cc2sccc2n1C	-8.5	5.3	-22.4	nt	nt	-20.4*	-5.15	nt
O=C(Cc1cccnc1)N1CC(=O)N2[C@H](C1)[C@@H](c1ccc(C3=CCCCC3)cc1)[C@@H]2CO	3.6	0.2	1.2	nt	-0.4	-16.7*	nt	?
Cn1c(=O)c2c(ncn2CC(O)CNc2ccc(F)cc2)n(C)c1=O (stereo unspecified)	-7.3	-6.1	12.5	nt	5.6	-27.3*	-10.4	-5.42
Cc1ccc(-c2nc3ccccc3c(=O)n2NC(=O)COc2ccccc2)cc1	0.6	1.6	nt	nt	-0.2	nt	nt	nt
Cc1cc(NC(=O)CS(=O)(=O)c2cn(Cc3cccc(Br)c3)c3ccccc23)no1	-17.7	-8.9	-7.5	8.7	0.3	-21.4*	-15.2	nt
Nc1ccccc1Sc1c[nH]c2ccccc12	-8.8	2.8	0.4	-4.5	nt	-25.6*	-0.733	-11.4
CNC(=O)C[C@H]1CC[C@H]2[C@H](COc3ccc(NC(=O)c4cccs4)cc3C(=O)N2C)O1	nt	nt	-1.4	0.0	-0.1	0.2	nt	nt
COc1ccc(NC(=O)c2cccnc2SC)cc1S(=O)(=O)N1CCCCC1	0.3	2.3	-15.8	nt	1.6	-25.4*	?	nt
Cc1ccc(-c2ccc(C3[C@@H]4CN(Cc5ccccc5)C[C@H]3N4)cc2)cc1 (stereo partly specified)	nt	nt	-3.4	nt	nt	0.1	nt	nt
COc1ccc(-n2c(C)cc(/C=C3/SC(=O)N(CC(=O)N4CCOCC4)C3=O)c2C)cc1	-2.8	4.4	23.5	nt	-0.2	9.9	nt	nt
S=c1nc(-c2cc(Cl)cc(Cl)c2)[nH][nH]1	-15.4	-2.4	-9.3	nt	nt	-16.7*	-14	?
COc1ccccc1CNC(=O)CN1C(=O)NC(c2ccccc2)(c2ccccc2)C1=O	-16.6	-6.9	-44.9	nt	-0.1	-16.4*	-0.42	nt
Cc1ccc(NCC(=O)c2ccc(C)cc2)cc1	-2.6	-2.4	-24.1	-7.7	0.4	-18.0*	-10.4	-2.95
CCN1CCN(c2cc(C)c3cc(NC(=O)CCC(=O)N4CCN(c5ccccc5)CC4)ccc3n2)CC1	18.6	3.8	3.5	6.6	-0.2	-2.0	nt	nt
O=S1(=O)N[C@H](Cc2ccccc2)COc2cc(N3CCSCC3)ccc21	-21.9	-2.6	-8.3	nt	-0.3	-16.5*	-0.847	-10.2
O=C(NCc1ccccc1)[C@H]1N[C@H]2c3ccc(-c4ccccc4)c(=O)n3C[C@H]2[C@@H]1CO	-2.1	3.4	9.1	-3.5	0.2	-3.7	nt	nt
COc1ccc2sc(N3C(=O)CC(Cc4cccc(C)c4)C3=O)nc2c1 (stereo unspecified)	6.4	1.6	5.2	3.8	nt	-33.0*	nt	?
COC(=O)[C@@H]1[C@@H](CO)[C@@H]2Cn3c(ccc(-c4cccc(F)c4)c3=O)[C@@H]2N1S(C)(=O)=O	-10.8	-0.1	6.5	-0.8	0.2	-2.7	nt	nt
O=C1c2ccccc2C(c2nnnn2Cc2ccccc2)N1Cc1cccc(F)c1 (stereo unspecified)	-7.0	-1.2	-0.4	nt	4.5	-23.1*!	-4.92	-5.37
CN(c1ccccc1)S(=O)(=O)c1cccc(NC(=O)CCNC(=O)c2ccc([N+](=O)[O-])cc2)c1	-13.8	3.1	-25.5	3.6	-0.1	-16.7*	-4.66	?
COCC#Cc1ccc([C@@H]2[C@@H](CO)N3CCCCN(C(=O)CN(C)C)C[C@H]23)cc1	25.9	3.9	19.2	12.8	-0.4	4.4	nt	nt
CC(=O)Nc1ccc(-c2ccnc3c2CC(C)(C(=O)Nc2ccc4c(c2)OCO4)O3)cc1 (stereo unspecified)	-19.8	6.1	2.6	2.7	1.0	-23.1*	-12.4	nt
COc1ccc2c3c([nH]c2c1)[C@H](CO)N(C(=O)c1ccncc1)CC31CN(C(=O)CC2CC2)C1	nt	-6.5	7.7	nt	-0.3	0.1	nt	nt
C[C@H](CO)N1C[C@H](C)[C@@H](CN(C)C(=O)NC2CCCCC2)Oc2ccc(NS(=O)(=O)c3cn(C)cn3)cc2CC1=O	nt	nt	-2.0	2.5	2.9	2.6	nt	nt

Source: PubChem BioAssay (Broad Institute)
